Key:
[1] = Inhibition of IL2-dependent mouse CTLL2 cell proliferation after 48 hrs by MTT assay; format: functional, cell-based; settings: CTLL-2, 48 h
Summary of the method: (§1)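 CTLL-2 cells were washed free of IL-2 and FBS, then resuspended at 5×10^5 cells/mL in growth medium without IL-2. They were incubated with compounds plus IL-2 (50 U/mL) for 48 h at 37 °C and 5% CO2. Proliferation was read by MTT assay. Results are mean ± SEM of four observations.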

[2] = tested on: RAW264.7; assay: Antiinflammatory activity against mouse RAW264.7 cells assessed as inhibition of LPS-induced TNFalpha production after 4 hrs by ELISA; format: functional, cell-based; settings: RAW264.7, 4 h
Summary of the method: (§2)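 Compounds were dissolved in vehicle (propylene glycol/ethanol/DMSO), kept at ≤0.1% final, and added with LPS (1 µg/mL) for 4 h. Supernatant TNF-α was measured by mouse TNF-α ELISA. Results are mean ± SEM of four observations in triplicate.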

[3] = tested on: RAW264.7; assay: Antiinflammatory activity against mouse RAW264.7 assessed as inhibition of IFN-gamma-induced NO production after 24 hrs; format: functional, cell-based; settings: RAW264.7, 24 h
Summary of the method: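 RAW264.7 mouse macrophages kept in RPMI 1640 with 10% FBS and antibiotics, 37 °C, 5% CO2. Cells pre-cultured 18 h at 1×10^6 cells/mL, then given graded compound concentrations plus IFN-γ (50 U/mL) for 24 h. Supernatant nitrite read by Griess reagent (10 min, room temperature) at OD550, quantified against a sodium nitrite standard curve. Mean ± SEM, four separate observations in triplicate.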

[4] = tested on: RAW264.7; assay: Antiinflammatory activity against mouse RAW264.7 assessed as inhibition of LPS-induced NO production after 24 hrs; format: functional, cell-based; settings: RAW264.7, 24 h
Summary of the method: (§3)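 RAW264.7 cells were plated at 1×10^6 cells/mL and held 18 h. Compounds were then added with LPS (1 µg/mL) for lines 1 and 3, or IFN-γ (50 U/mL) for line 2, and incubated 24 h. Supernatant nitrite was measured with Griess reagent (10 min, room temperature) at OD550 against a sodium nitrite standard curve. Detection limit was 0.5 µM. Results are mean ± SEM of four observations run in triplicate.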

[5] = tested on: Splenocyte; assay: Inhibition of Concanavalin A-stimulated cell proliferation in mouse splenocytes after 48 hrs by MTT assay; format: functional, cell-based
Summary of the method: (§4)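 Splenocytes came from BALB/c male mice (eight weeks old); red cells were lysed with NH4Cl-Tris. Cells were cultured at 5×10^6 cells/mL with Con A (1 µg/mL) and compounds for 48 h. Results are mean ± SEM of four observations.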

[6] = tested on: RAW264.7; assay: Antiinflammatory activity against mouse RAW264.7 cells assessed as inhibition of IFN-gamma-induced NO production at 20 uM after 24 hrs; format: functional; parameters: scale not given: the % may be the effect or the level left; summary of the method: as §3
[7] = tested on: SUP-T1; assay: Cytotoxicity against human Sup-T1 cells at 80 uM after 48 hrs by MTT assay; settings: SUP-T1, 48 h
[8] = tested on: RAW264.7; assay: Antiinflammatory activity against mouse RAW264.7 cells assessed as inhibition of LPS-induced TNFalpha production at 80 uM after 4 hrs by ELISA; format: functional; settings: RAW264.7, 4 h
Summary of the method: as §2, with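 “RAW264.7 cells (2×10^6 cells/mL) were pre-incubated 18 h in RPMI 1640 with 10% FBS. Compounds” for “Compounds”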

[9] = Inhibition of IL2-dependent mouse CTLL2 cell proliferation at 80 uM after 48 hrs by MTT assay; format: functional; settings: CTLL-2, 48 h; summary of the method: as §1
[10] = tested on: RAW264.7; assay: Antiinflammatory activity against mouse RAW264.7 cells assessed as inhibition of LPS-induced NO production at 80 uM after 24 hrs; format: functional; settings: RAW264.7, 24 h; summary of the method: as §3
[11] = Antiinflammatory activity against mouse splenocytes assessed as inhibition of ConA-stimulated proliferation at 80 uM after 48 hrs by MTT assay; format: functional; settings: Splenocyte; summary of the method: as §4

What does the source list for `CCCC(=O)Nc1ncnc2c1ncn2[C@@H]1O[C@@H]2COP(=O)(O)O[C@H]2[C@H]1OC(=O)CCC` [BUCLADESINE]?
IC50 [1]: 576 µM; IC50 [2]: 28.9 µM

For `COC(=O)[C@@H](N)CCCNC(=N)N[N+](=O)[O-]` [L-NAME], which IC50 [3] is on record?
Its IC50 is 116 µM.

And the IC50 [4]?
Its IC50 is 193 µM.

Which IC50 [5] does the source give for `N[C@H]1CONC1=O` [LEVCYCLOSERINE] here?
Its IC50 is 3.5 µM.

Which IC50 [2] does the source give for `CC(=O)CCCCn1c(=O)c2c(ncn2C)n(C)c1=O` [PENTOXIFYLLINE] here?
The IC50 was 247 µM.

For `C[C@]12C=CC(=O)C=C1CC[C@@H]1[C@@H]2[C@@H](O)C[C@@]2(C)[C@H]1CC[C@]2(O)C(=O)CO` [PREDNISOLONE], which IC50 [2] is on record?
Its IC50 is 25.4 µM.

Which IC50 [1] does the source give for `C/C(O)=C(\C#N)C(=O)Nc1ccc(C(F)(F)F)cc1` [TERIFLUNOMIDE] here?
The IC50 was 11.2 µM.

And the IC50 [5]?
The IC50 was 6.7 µM.

With `COc1cc([C@@H]2Oc3c(OC)cc(/C=C/CO[C@@H]4O[C@H](CO)[C@@H](O)[C@H](O)[C@H]4O)cc3[C@H]2CO)cc(OC)c1OC` [WOORENOSIDE I] as the compound, how does the Activity [6] read?
The Activity was 8.5%.

And the inhibition at 80 µM [7]?
The inhibition at 80 µM was 32.1%.

And the inhibition at 80 µM [8]?
Its inhibition at 80 µM is 15.4%.

And the inhibition at 80 µM [9]?
Its inhibition at 80 µM is -5.4%.

And the inhibition at 80 µM [10]?
Its inhibition at 80 µM is 34.7%.

What about the inhibition at 80 µM [11] of the same compound?
The inhibition at 80 µM was 24.8%.
